Test results: ChEMBL document CHEMBL1158025, “Antimalarial activity of macrocyclic trichothecenes isolated from the fungus Myrothecium verrucaria” (J Nat Prod, 1999)
In brackets after ≈: the same amount, converted by molar mass.

Columns and labels:
[1] = tested on: KB; assay: Cytotoxicity against human KB cells at 20 ug/mL; assay type: functional
[2] = Cytotoxicity against human BC1 cells at 20 ug/mL; assay type: functional
[3] = tested on: Vero; assay: Cytotoxicity against african green monkey Vero cells at 20 ug/mL; assay type: functional; conditions: Chlorocebus sabaeus
[4] = tested on: Plasmodium falciparum; assay: Antimalarial activity against Plasmodium falciparum K1 by [3H]hypoxanthine uptake; assay type: functional, organism-based
Outline: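 P. falciparum K1 (multidrug-resistant) asexual erythrocytic stages were kept in continuous in vitro culture. Activity was measured by a microculture radioisotope method. EC50 is the concentration giving 50% reduction in parasite growth, read as in vitro [3H]hypoxanthine uptake.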

[5] = tested on: KB; assay: Cytotoxicity against human KB cells; assay type: functional, cell-based
[6] = Cytotoxicity against human BC1 cells; assay type: functional, cell-based
[7] = tested on: Vero; assay: Cytotoxicity against african green monkey Vero cells; assay type: functional, cell-based, Chlorocebus sabaeus

C[C@@H]1CC[C@H]2[C@@H](C)C(=O)O[C@@H]3O[C@@]4(C)CC[C@@H]1[C@]32OO4 [ARTEMISININ]
inhibition at 20 µg/mL [1]: < 50%
inhibition at 20 µg/mL [2]: < 50%
inhibition at 20 µg/mL [3]: < 50%

CC1=C[C@H]2O[C@@H]3C[C@H]4OC(=O)/C=C\C=C\[C@H]([C@@H](C)O)OCC[C@@H](C)[C@H](O)C(=O)OC[C@@]2(CC1)[C@]4(C)[C@]31CO1 [RORIDIN A]
EC50 [4]: 0.31 ng/mL (≈ 0.582 nM)
EC50 [5]: 1 ng/mL (≈ 1.88 nM)
EC50 [6]: 5 ng/mL (≈ 9.39 nM)
EC50 [7]: 1.7 ng/mL (≈ 3.19 nM)

CC(=O)O[C@H](C)[C@H]1/C=C/C=C\C(=O)O[C@@H]2C[C@H]3O[C@@H]4C=C(C)CC[C@]4(COC(=O)/C=C(\C)CCO1)[C@]2(C)[C@]31CO1 [RORIDIN E ACETATE]
EC50 [4]: 0.06 ng/mL
EC50 [5]: 14 ng/mL
EC50 [6]: 15 ng/mL
EC50 [7]: 4.1 ng/mL

CC1=C[C@H]2O[C@@H]3C[C@H]4OC(=O)/C=C\C=C\[C@H]([C@@H](C)O)OCC/C(C)=C/C(=O)OC[C@@]2(CC1)[C@]4(C)[C@]31CO1 [RORIDIN E]
EC50 [4]: 0.15 ng/mL (≈ 0.291 nM)
EC50 [5]: 0.5 ng/mL (≈ 0.972 nM)
EC50 [6]: 0.7 ng/mL (≈ 1.36 nM)
EC50 [7]: 0.4 ng/mL (≈ 0.777 nM)

CC1=C[C@H]2O[C@@H]3C[C@H]4OC(=O)/C=C\C=C\C(=O)OCC[C@@H](C)[C@H](O)C(=O)OC[C@@]2(CC1)[C@]4(C)[C@]31CO1 [VERRUCARIN A]
EC50 [4]: 0.9 ng/mL (≈ 1.79 nM)
EC50 [5]: 1.2 ng/mL (≈ 2.39 nM)
EC50 [6]: 4.2 ng/mL (≈ 8.36 nM)
EC50 [7]: 1.1 ng/mL (≈ 2.19 nM)

CC1=C[C@H]2O[C@@H]3C[C@H]4OC(=O)/C=C\C=C\C(=O)OCC/C(C)=C/C(=O)OC[C@@]2(CC1)[C@]4(C)[C@]31CO1 [VERRUCARIN J]
EC50 [4]: 0.2 ng/mL (≈ 0.413 nM)
EC50 [5]: 3.9 ng/mL (≈ 8.05 nM)
EC50 [6]: 14 ng/mL (≈ 28.9 nM)
EC50 [7]: 1.2 ng/mL (≈ 2.48 nM)
